Here are results for 2 molecules from ChEMBL document CHEMBL1154781, “Synthesis and antimicrobial activity of some new N-acyl substituted phenothiazines” (2009).

Assay [1] relates to Aspergillus fumigatus. Put plainly: Antifungal activity against Aspergillus fumigatus NCIM 902 after 2 to 3 days by serial plate dilution method. Type of assay: functional. Put shortly: (§1)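 For the fungal lawn, a loopful of each strain was suspended in 3 ml normal saline and spread on agar plates. Excess suspension was decanted and the plates were dried 1 h at 37 °C. Wells were punched and labeled. Plates, including a triplicate control, were held at 37 °C for 2–3 days. Zones of inhibition and MIC were recorded against fluconazole as standard.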

The subject of assay [2] is Aspergillus niger. Put plainly: Antifungal activity against Aspergillus niger NCIM 617 at >50 ug/ml after 2 to 3 days by serial plate dilution method. Type of assay: functional, organism-based. Put shortly: as §1
The subject of assay [3] is Pseudomonas aeruginosa. Put plainly: Antibacterial activity against Pseudomonas aeruginosa ATCC 27853 after 24 hrs by disc diffusion method. Format: functional. As to conditions: ATCC 27853, 24 h. In outline: (§2)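 Bacterial strains tested on discs at each concentration, placed in triplicate in nutrient agar seeded with fresh bacteria; incubated 37 °C for 24 h. Ciprofloxacin served as reference, with solvent and growth controls. Zones of inhibition and MICs were recorded.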

Assay [4] has as its system Aspergillus flavus. Put plainly: Antifungal activity against Aspergillus flavus NCIM 524 at 10 ug/ml after 2 to 3 days by serial plate dilution method. Format: functional. As to conditions: read-out: IZ. In outline: as §1
In assay [5] the test system is Escherichia coli. Put plainly: Antibacterial activity against Escherichia coli ATCC 25922 after 24 hrs by disc diffusion method. Format: functional. As to conditions: ATCC 25922, 24 h. Put shortly:
as §2

In assay [6] the test system is Pseudomonas aeruginosa. Put plainly: Antibacterial activity against Pseudomonas aeruginosa ATCC 27853 at 10 ug/ml after 24 hrs by disc diffusion method. Type of assay: functional. As to conditions: ATCC 27853, 24 h, read-out: IZ. In outline: as §2
Assay [7] relates to Aspergillus fumigatus. Put plainly: Antifungal activity against Aspergillus fumigatus NCIM 902 at 10 ug/ml after 2 to 3 days by serial plate dilution method. As to conditions: read-out: IZ. Type of assay: functional. Put shortly: as §1
Assay [8] deals with Candida albicans. Put plainly: Antifungal activity against Candida albicans NCIM 300 at >50 ug/ml after 2 to 3 days by serial plate dilution method. Type of assay: functional, organism-based. Put shortly:
as §1

Assay [9] deals with Aspergillus flavus. Put plainly: Antifungal activity against Aspergillus flavus NCIM 524 after 2 to 3 days by serial plate dilution method. Format: functional. In outline: as §1
For assay [10], the system named is Bacillus subtilis. As to the kind of experiment: Antibacterial activity against Bacillus subtilis ATCC 11774 at 15 ug/ml after 24 hrs by disc diffusion method. Type of assay: functional. As to conditions: ATCC 11774, 24 h, read-out: IZ. Put shortly: as §2
For orientation: A growth-free zone around the sample is the usual read-out of agar diffusion tests.

Assay [11] deals with Escherichia coli. Put plainly: Antibacterial activity against Escherichia coli ATCC 25922 at 10 ug/ml after 24 hrs by disc diffusion method. Type of assay: functional. As to conditions: ATCC 25922, 24 h, read-out: IZ. Put shortly:
as §2

For assay [12], the system named is Staphylococcus aureus. As to the kind of experiment: Antibacterial activity against Staphylococcus aureus ATCC 25923 at after 24 hrs by disc diffusion method. Type of assay: functional. As to conditions: ATCC 25923, 24 h. In outline:
as §2

Assay [13] concerns Bacillus subtilis. Put plainly: Antibacterial activity against Bacillus subtilis ATCC 11774 after 24 hrs by disc diffusion method. Type of assay: functional. As to conditions: ATCC 11774, 24 h. Put shortly: as §2
Assay [14] relates to Staphylococcus aureus. As to the kind of experiment: Antibacterial activity against Staphylococcus aureus ATCC 25923 at 10 ug/ml after 24 hrs by disc diffusion method. Format: functional. As to conditions: ATCC 25923, 24 h, read-out: IZ. In outline: as §2
The subject of assay [15] is Candida albicans. Put plainly: Antifungal activity against Candida albicans NCIM 300 at 10 ug/ml after 2 to 3 days by serial plate dilution method. Format: functional. As to conditions: read-out: IZ. Put shortly:
as §1

Assay [16] relates to Escherichia coli. As to the kind of experiment: Antibacterial activity against Escherichia coli ATCC 25922 at >50 ug/ml after 24 hrs by disc diffusion method. Format: functional, organism-based. In outline:
as §2

Assay [17] deals with Candida albicans. As to the kind of experiment: Antifungal activity against Candida albicans NCIM 300 after 2 to 3 days by serial plate dilution method. Format: functional. Put shortly:
as §1

Assay [18] has as its system Pseudomonas aeruginosa. As to the kind of experiment: Antibacterial activity against Pseudomonas aeruginosa ATCC 27853 at >50 ug/ml after 24 hrs by disc diffusion method. Format: functional, organism-based. Put shortly:
as §2

Assay [19] deals with Aspergillus niger. As to the kind of experiment: Antifungal activity against Aspergillus niger NCIM 617 at 10 ug/ml after 2 to 3 days by serial plate dilution method. As to conditions: read-out: IZ. Type of assay: functional. In outline:
as §1

Assay [20] deals with Aspergillus niger. Put plainly: Antifungal activity against Aspergillus niger NCIM 617 after 2 to 3 days by serial plate dilution method. Type of assay: functional. Put shortly:
as §1

The subject of assay [21] is Staphylococcus aureus. As to the kind of experiment: Antibacterial activity against Staphylococcus aureus ATCC 25923 at >50 ug/ml after 24 hrs by disc diffusion method. Type of assay: functional, organism-based. In outline: as §2

Each structure is given as a SMILES string. In brackets after ≈: the same amount, converted by molar mass. Activity calls are given as the source filed them.

In the case of `CC(=O)c1ccc2c(c1)N(C(=O)CN1C(=O)C=CC1=O)c1ccccc1S2`, the MIC (commonly the smallest concentration in the dilution series that meets the test's criterion for growth inhibition) stood at 30 µg/mL (≈ 79.3 µM) in assay [1]; 15 µg/mL (≈ 39.6 µM) in [3]; 20 µg/mL (≈ 52.9 µM) in assay [5]; 25 µg/mL (≈ 66.1 µM) in [9]; 15 µg/mL (≈ 39.6 µM) in assay [12]; 15 µg/mL (≈ 39.6 µM) in [13]. Besides, the result in assay [2] and in [8] was inactive. The zone of inhibition at 10 µg/mL was 18 mm in assay [4]; 17 mm in assay [6]; 16 mm in assay [7]; 18 mm in [11]; 16 mm in assay [14]. Besides, in [10], the zone of inhibition at 15 µg/mL was found to be 16 mm.
As to `O=C1c2ccccc2C(=O)N1CC(=O)N1c2ccccc2Sc2ccc(C(F)(F)F)cc21`, the MIC in assay [1] was determined as 10 µg/mL (≈ 22 µM); in [17], 10 µg/mL (≈ 22 µM); in assay [9], 10 µg/mL (≈ 22 µM); in [20] it was 10 µg/mL (≈ 22 µM); in assay [13], 25 µg/mL (≈ 55 µM). Moreover, the zone of inhibition at 10 µg/mL came to 21 mm in assay [15], 22 mm in assay [4], 18 mm in assay [7] and 21 mm in [19]. Moreover, the result in [16], in assay [18] and in assay [21] was inactive. For the same molecule, the zone of inhibition at 15 µg/mL in [10] is 14 mm.
